ChEMBL document CHEMBL3994579, “Synthesis and antibacterial activity of novel 3-O-descladinosylazithromycin derivatives” (2017)
Converted amounts (≈) assume the structure as drawn.

Assays:
Assay type in all cases: functional
Streptococcus pneumoniae [1] = assay: Antibacterial activity against erythromycin-resistant Streptococcus pneumoniae B1 expressing ermB gene by broth microdilution method
Procedure, shortened: (§1)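 Broth microdilution per NCCL recommendation, read as minimal inhibitory concentration, run alongside azithromycin and clarithromycin references. Strains: S. pneumoniae B1 (erythromycin-resistant, ermB), A22072 (erythromycin-resistant, mefA), AB11 (erythromycin-resistant, erm and mef); S. aureus ATCC29213 ([…]); S. epidermidis clinical isolate (penicillin-resistant, not characterized).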

[2] = tested on: Staphylococcus epidermidis; assay: Antibacterial activity against penicillin-resistant Staphylococcus epidermidis clinical isolate by broth microdilution method; procedure, shortened: as §1
Bacillus subtilis = assay: Antibacterial activity against erythromycin/penicillin-susceptible Bacillus subtilis ATCC 9372 by broth microdilution method
Procedure, shortened: (§2)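 MICs were determined in vitro by broth microdilution following the NCCL-recommended method. Azithromycin and clarithromycin were run alongside as reference antibiotics on the same strain panel.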

Streptococcus pneumoniae [3] = assay: Antibacterial activity against erythromycin-resistant Streptococcus pneumoniae AB11 expressing ermB/mefA genes by broth microdilution method; procedure, shortened: as §1
Pseudomonas aeruginosa = assay: Antibacterial activity against penicillin-susceptible Pseudomonas aeruginosa ATCC 27853 by broth microdilution method; procedure, shortened: as §2
Streptococcus pyogenes [4] = assay: Antibacterial activity against erythromycin-resistant Streptococcus pyogenes R1 clinical isolate by broth microdilution method
Staphylococcus aureus [5] = assay: Antibacterial activity against […] Staphylococcus aureus ATCC 29213 by broth microdilution method; procedure, shortened: as §1
Staphylococcus aureus [6] = assay: Antibacterial activity against erythromycin-susceptible Staphylococcus aureus ATCC 25923 by broth microdilution method; procedure, shortened: as §2
Streptococcus pneumoniae [7] = assay: Antibacterial activity against erythromycin-resistant Streptococcus pneumoniae A22072 expressing mefA gene by broth microdilution method; procedure, shortened: as §1
Escherichia coli = assay: Antibacterial activity against penicillin-susceptible Escherichia coli ATCC 25922 by broth microdilution method; procedure, shortened: as §2
Streptococcus pyogenes [8] = assay: Antibacterial activity against erythromycin-susceptible Streptococcus pyogenes clinical isolate by broth microdilution method; procedure, shortened: as §2

Row | Compound | MIC (Streptococcus pneumoniae [1]) | MIC [2] | MIC (Bacillus subtilis) | MIC (Streptococcus pneumoniae [3]) | MIC (Pseudomonas aeruginosa) | MIC (Streptococcus pyogenes [4]) | MIC (Staphylococcus aureus [5]) | MIC (Staphylococcus aureus [6]) | MIC (Streptococcus pneumoniae [7]) | MIC (Escherichia coli) | MIC (Streptococcus pyogenes [8])
1 | CC[C@H]1OC(=O)[C@H](C)[C@@H](OC(=O)Nc2ccc(F)cc2)[C@H](C)[C@@H](O[C@@H]2O[C@H](C)C[C@H](N(C)C)[C@H]2O)[C@](C)(O)C[C@@H](C)CN(C)[C@H](C)[C@H]2OC(=O)O[C@@]21C | 32 µg/mL (≈ 42.4 µM) | 64 µg/mL (≈ 84.9 µM) | 16 µg/mL (≈ 21.2 µM) | 8 µg/mL (≈ 10.6 µM) | 128 µg/mL (≈ 170 µM) | 64 µg/mL (≈ 84.9 µM) | 64 µg/mL (≈ 84.9 µM) | 32 µg/mL (≈ 42.4 µM) | 2 µg/mL (≈ 2.65 µM) | 128 µg/mL (≈ 170 µM) | 0.25 µg/mL (≈ 0.332 µM)
2 | CC[C@H]1OC(=O)[C@H](C)[C@@H](OC(=O)Nc2ccccc2)[C@H](C)[C@@H](O[C@@H]2O[C@H](C)C[C@H](N(C)C)[C@H]2O)[C@](C)(O)C[C@@H](C)CN(C)[C@H](C)[C@@H](OC(=O)NCc2ccc(C)cc2)[C@]1(C)O | 64 µg/mL (≈ 74.7 µM) | 16 µg/mL (≈ 18.7 µM) | 32 µg/mL (≈ 37.3 µM) | 64 µg/mL (≈ 74.7 µM) | 128 µg/mL (≈ 149 µM) | 64 µg/mL (≈ 74.7 µM) | 128 µg/mL (≈ 149 µM) | 32 µg/mL (≈ 37.3 µM) | 16 µg/mL (≈ 18.7 µM) | 128 µg/mL (≈ 149 µM) | 4 µg/mL (≈ 4.67 µM)
3 | CC[C@H]1OC(=O)[C@H](C)[C@@H](OC(=O)Nc2cccc(C(F)(F)F)c2)[C@H](C)[C@@H](O[C@@H]2O[C@H](C)C[C@H](N(C)C)[C@H]2O)[C@](C)(O)C[C@@H](C)CN(C)[C@H](C)[C@H]2OC(=O)O[C@@]21C | 32 µg/mL (≈ 39.8 µM) | 0.5 µg/mL (≈ 0.622 µM) | 64 µg/mL (≈ 79.6 µM) | 8 µg/mL (≈ 9.95 µM) | 128 µg/mL (≈ 159 µM) | 64 µg/mL (≈ 79.6 µM) | 128 µg/mL (≈ 159 µM) | 16 µg/mL (≈ 19.9 µM) | 8 µg/mL (≈ 9.95 µM) | 128 µg/mL (≈ 159 µM) | 1 µg/mL (≈ 1.24 µM)
4 | CC[C@H]1OC(=O)[C@H](C)[C@@H](OC(=O)Nc2cccc(C)c2)[C@H](C)[C@@H](O[C@@H]2O[C@H](C)C[C@H](N(C)C)[C@H]2O)[C@](C)(O)C[C@@H](C)CN(C)[C@H](C)[C@H]2OC(=O)O[C@@]21C | 64 µg/mL (≈ 85.3 µM) | 4 µg/mL (≈ 5.33 µM) | 8 µg/mL (≈ 10.7 µM) | 16 µg/mL (≈ 21.3 µM) | 64 µg/mL (≈ 85.3 µM) | 32 µg/mL (≈ 42.7 µM) | 64 µg/mL (≈ 85.3 µM) | 2 µg/mL (≈ 2.67 µM) | 8 µg/mL (≈ 10.7 µM) | 64 µg/mL (≈ 85.3 µM) | 1 µg/mL (≈ 1.33 µM)
5 | CC[C@H]1OC(=O)[C@H](C)[C@@H](OC(=O)Nc2cccc(Cl)c2)[C@H](C)[C@@H](O[C@@H]2O[C@H](C)C[C@H](N(C)C)[C@H]2O)[C@](C)(O)C[C@@H](C)CN(C)[C@H](C)[C@H]2OC(=O)O[C@@]21C | 32 µg/mL (≈ 41.5 µM) | 0.5 µg/mL (≈ 0.649 µM) | 16 µg/mL (≈ 20.8 µM) | 4 µg/mL (≈ 5.19 µM) | 128 µg/mL (≈ 166 µM) | 32 µg/mL (≈ 41.5 µM) | 64 µg/mL (≈ 83.1 µM) | 8 µg/mL (≈ 10.4 µM) | 1 µg/mL (≈ 1.3 µM) | 128 µg/mL (≈ 166 µM) | 0.25 µg/mL (≈ 0.325 µM)
6 | CC[C@H]1OC(=O)[C@H](C)[C@@H](OC(=O)NCc2ccccc2)[C@H](C)[C@@H](O[C@@H]2O[C@H](C)C[C@H](N(C)C)[C@H]2OC(C)=O)[C@](C)(O)C[C@@H](C)CN(C)[C@H](C)[C@H]2OC(=O)O[C@@]21C | 128 µg/mL (≈ 162 µM) | 64 µg/mL (≈ 80.8 µM) | 64 µg/mL (≈ 80.8 µM) | 64 µg/mL (≈ 80.8 µM) | 128 µg/mL (≈ 162 µM) | 128 µg/mL (≈ 162 µM) | 64 µg/mL (≈ 80.8 µM) | 64 µg/mL (≈ 80.8 µM) | 32 µg/mL (≈ 40.4 µM) | 128 µg/mL (≈ 162 µM) | 8 µg/mL (≈ 10.1 µM)
7 | CC[C@H]1OC(=O)[C@H](C)[C@@H](OC(=O)Nc2cccc(OC)c2)[C@H](C)[C@@H](O[C@@H]2O[C@H](C)C[C@H](N(C)C)[C@H]2OC(C)=O)[C@](C)(O)C[C@@H](C)CN(C)[C@H](C)[C@H]2OC(=O)O[C@@]21C | 128 µg/mL (≈ 158 µM) | 32 µg/mL (≈ 39.6 µM) | 16 µg/mL (≈ 19.8 µM) | 32 µg/mL (≈ 39.6 µM) | 64 µg/mL (≈ 79.2 µM) | 128 µg/mL (≈ 158 µM) | 64 µg/mL (≈ 79.2 µM) | 32 µg/mL (≈ 39.6 µM) | 16 µg/mL (≈ 19.8 µM) | 64 µg/mL (≈ 79.2 µM) | 2 µg/mL (≈ 2.48 µM)
8 | CC[C@H]1OC(=O)[C@H](C)[C@@H](OC(=O)Nc2cccc(F)c2)[C@H](C)[C@@H](O[C@@H]2O[C@H](C)C[C@H](N(C)C)[C@H]2O)[C@](C)(O)C[C@@H](C)CN(C)[C@H](C)[C@H]2OC(=O)O[C@@]21C | 64 µg/mL (≈ 84.9 µM) | 64 µg/mL (≈ 84.9 µM) | 128 µg/mL (≈ 170 µM) | 32 µg/mL (≈ 42.4 µM) | 128 µg/mL (≈ 170 µM) | 128 µg/mL (≈ 170 µM) | 128 µg/mL (≈ 170 µM) | 32 µg/mL (≈ 42.4 µM) | 16 µg/mL (≈ 21.2 µM) | 128 µg/mL (≈ 170 µM) | 2 µg/mL (≈ 2.65 µM)
9 | CC[C@H]1OC(=O)[C@H](C)[C@@H](OC(=O)N(C)c2ccccc2)[C@H](C)[C@@H](O[C@@H]2O[C@H](C)C[C@H](N(C)C)[C@H]2O)[C@](C)(O)C[C@@H](C)CN(C)[C@H](C)[C@H]2OC(=O)O[C@@]21C | 64 µg/mL (≈ 85.3 µM) | 8 µg/mL (≈ 10.7 µM) | 4 µg/mL (≈ 5.33 µM) | 4 µg/mL (≈ 5.33 µM) | 64 µg/mL (≈ 85.3 µM) | 64 µg/mL (≈ 85.3 µM) | 64 µg/mL (≈ 85.3 µM) | 4 µg/mL (≈ 5.33 µM) | 2 µg/mL (≈ 2.67 µM) | 64 µg/mL (≈ 85.3 µM) | 0.125 µg/mL (≈ 0.167 µM)
10 | CC[C@H]1OC(=O)[C@H](C)[C@@H](OC(=O)Nc2ccc(C(F)(F)F)cc2)[C@H](C)[C@@H](O[C@@H]2O[C@H](C)C[C@H](N(C)C)[C@H]2O)[C@](C)(O)C[C@@H](C)CN(C)[C@H](C)[C@H]2OC(=O)O[C@@]21C | 32 µg/mL (≈ 39.8 µM) | 0.25 µg/mL (≈ 0.311 µM) | 32 µg/mL (≈ 39.8 µM) | 4 µg/mL (≈ 4.98 µM) | 128 µg/mL (≈ 159 µM) | 64 µg/mL (≈ 79.6 µM) | 128 µg/mL (≈ 159 µM) | 16 µg/mL (≈ 19.9 µM) | 4 µg/mL (≈ 4.98 µM) | 128 µg/mL (≈ 159 µM) | 1 µg/mL (≈ 1.24 µM)
11 | CC[C@H]1OC(=O)[C@H](C)[C@@H](OC(=O)Nc2cccc(OC)c2)[C@H](C)[C@@H](O[C@@H]2O[C@H](C)C[C@H](N(C)C)[C@H]2O)[C@](C)(O)C[C@@H](C)CN(C)[C@H](C)[C@H]2OC(=O)O[C@@]21C | 64 µg/mL (≈ 83.6 µM) | 32 µg/mL (≈ 41.8 µM) | 16 µg/mL (≈ 20.9 µM) | 16 µg/mL (≈ 20.9 µM) | 64 µg/mL (≈ 83.6 µM) | 64 µg/mL (≈ 83.6 µM) | 64 µg/mL (≈ 83.6 µM) | 16 µg/mL (≈ 20.9 µM) | 16 µg/mL (≈ 20.9 µM) | 64 µg/mL (≈ 83.6 µM) | 2 µg/mL (≈ 2.61 µM)
12 | CC[C@H]1OC(=O)[C@H](C)[C@@H](OC(=O)Nc2ccccc2Cl)[C@H](C)[C@@H](O[C@@H]2O[C@H](C)C[C@H](N(C)C)[C@H]2O)[C@](C)(O)C[C@@H](C)CN(C)[C@H](C)[C@H]2OC(=O)O[C@@]21C | 64 µg/mL (≈ 83.1 µM) | 64 µg/mL (≈ 83.1 µM) | 8 µg/mL (≈ 10.4 µM) | 4 µg/mL (≈ 5.19 µM) | 128 µg/mL (≈ 166 µM) | 128 µg/mL (≈ 166 µM) | 64 µg/mL (≈ 83.1 µM) | 8 µg/mL (≈ 10.4 µM) | 1 µg/mL (≈ 1.3 µM) | 128 µg/mL (≈ 166 µM) | 0.125 µg/mL (≈ 0.162 µM)
13 | CCCCCNC(=O)O[C@H]1[C@H](C)[C@@H](O[C@@H]2O[C@H](C)C[C@H](N(C)C)[C@H]2OC(C)=O)[C@](C)(O)C[C@@H](C)CN(C)[C@H](C)[C@H]2OC(=O)O[C@]2(C)[C@@H](CC)OC(=O)[C@@H]1C | 64 µg/mL (≈ 82.9 µM) | 32 µg/mL (≈ 41.5 µM) | 32 µg/mL (≈ 41.5 µM) | 128 µg/mL (≈ 166 µM) | 128 µg/mL (≈ 166 µM) | 128 µg/mL (≈ 166 µM) | 64 µg/mL (≈ 82.9 µM) | 32 µg/mL (≈ 41.5 µM) | 32 µg/mL (≈ 41.5 µM) | 128 µg/mL (≈ 166 µM) | 4 µg/mL (≈ 5.18 µM)
14 | CC[C@H]1OC(=O)[C@H](C)[C@@H](OC(=O)Nc2ccccc2F)[C@H](C)[C@@H](O[C@@H]2O[C@H](C)C[C@H](N(C)C)[C@H]2O)[C@](C)(O)C[C@@H](C)CN(C)[C@H](C)[C@H]2OC(=O)O[C@@]21C | 64 µg/mL (≈ 84.9 µM) | 4 µg/mL (≈ 5.31 µM) | 32 µg/mL (≈ 42.4 µM) | 16 µg/mL (≈ 21.2 µM) | 64 µg/mL (≈ 84.9 µM) | 64 µg/mL (≈ 84.9 µM) | 64 µg/mL (≈ 84.9 µM) | 8 µg/mL (≈ 10.6 µM) | 16 µg/mL (≈ 21.2 µM) | 64 µg/mL (≈ 84.9 µM) | 0.5 µg/mL (≈ 0.663 µM)
